Activity calls are given as the source filed them.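 Rule for the calls, unless noted: active = viability loss from added drug above about 55%, and viability with drug at most 40%, in both replicates (limit read from the data, passing the limit was not always enough); inconclusive = both conditions met in only one replicate; inactive = neither replicate meets both conditions.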
How the values were obtained:
[1] = reducers of endogenous Her2 protein level, primary screen, SKBR3 breast tumor cells, AlphaScreen, ATP viability (AID 461;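 active = Her2 level under about 52% in both replicate screens, with viability over 70% of control, limit read from the data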;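 for Her2 level: lower value means less Her2 protein in the cells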;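 for viability: percent of carrier control wells set as 100% viability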); conditions: 18-24 h, measured here: SKBR3 viability, ATP luminescence, at 10 µM
[2] = biological target: Receptor tyrosine-protein kinase erbB-2 (Homo sapiens) (UniProt P04626); test: as above; conditions: 18-24 h, at 10 µM, stronger effect = lower value
[3] = SK-BR-3 cell growth inhibitors, pilot screen, 24 h, human (AID 572;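 active = viability at or below 10% of carrier control in both of two separate runs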;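 note: compound exposure lasted between 18 and 24 h rather than exactly 24 h; 100% = carrier-treated control wells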); conditions: SK-BR-3 viability, CellTiter-Glo luminescence, at 10 µM, stronger effect = lower value
[4] = HUVEC growth inhibition – cell-based, human, primary screen (AID 575;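 active = viability at or below 30% in both replicate assays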;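 note: 100% = median of untreated cell wells with 0.1% DMSO on each plate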); conditions: HUVEC proliferation, CellTiter-Glo luminescence, 72 h; at 10 µM; stronger effect = lower value
Outline: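 System: primary human umbilical vein endothelial cells; Quantity: 1250 endothelial cells in each well; Buffer or medium: supplemented EBM, 2% fetal bovine serum; Doses: one dose, 10 µM final, 0.1% DMSO; Incubation: 72 h compound incubation; Technique: ATP-based CellTiter-Glo luminescent read; Evaluation: percent of median DMSO-control luminescence; Controls: vehicle and MePR control wells.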

[5] = growth inhibitors of H69AR lung tumor, primary screen, human, duplicate replicates (AID 580;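 active = viability at or under a set limit in both replicates, limit being median viability minus 3 SD, cut at about 48% in these data, passing the limit was not always enough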;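 note: 100% = mean luminescence of untreated wells and 0% = no signal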); conditions: H69AR lung tumor cells viability, ATP luminescence, 72 h; at 10 µM; stronger effect = lower value
[6] = reversal of MRP1-mediated doxorubicin resistance, pilot screen, H69AR cells, doxorubicin co-treatment (AID 601); conditions: CellTiter-Glo, 72 h, at 10 µM; for differential viability (reversal): stronger effect = higher value
[7] = 384-well plate pilot, post-Golgi transport modulator project, inhibition of yeast transport mutant growth (AID 636; in the data active = inhibition above about 31%); conditions: absorbance 615 nm, about 18 h, stronger effect = higher value
[8] = growth suppression of yeast trafficking mutant, preliminary HTS, modulators of trafficking downstream of Golgi apparatus project, 1536-format plate, OD 615 nm (AID 637; in the data active = inhibition above about 30%); conditions: yeast transport mutant growth, absorbance 615 nm, 18 h; stronger effect = higher value
[9] = H69AR cells + 2 uM doxorubicin, measured here: viability with 2 uM doxorubicin, stronger effect = lower value
[10] = H69AR cells, compound alone cytotoxicity

Sequence of Receptor tyrosine-protein kinase erbB-2 (Homo sapiens) (P04626 whole entry, looked up): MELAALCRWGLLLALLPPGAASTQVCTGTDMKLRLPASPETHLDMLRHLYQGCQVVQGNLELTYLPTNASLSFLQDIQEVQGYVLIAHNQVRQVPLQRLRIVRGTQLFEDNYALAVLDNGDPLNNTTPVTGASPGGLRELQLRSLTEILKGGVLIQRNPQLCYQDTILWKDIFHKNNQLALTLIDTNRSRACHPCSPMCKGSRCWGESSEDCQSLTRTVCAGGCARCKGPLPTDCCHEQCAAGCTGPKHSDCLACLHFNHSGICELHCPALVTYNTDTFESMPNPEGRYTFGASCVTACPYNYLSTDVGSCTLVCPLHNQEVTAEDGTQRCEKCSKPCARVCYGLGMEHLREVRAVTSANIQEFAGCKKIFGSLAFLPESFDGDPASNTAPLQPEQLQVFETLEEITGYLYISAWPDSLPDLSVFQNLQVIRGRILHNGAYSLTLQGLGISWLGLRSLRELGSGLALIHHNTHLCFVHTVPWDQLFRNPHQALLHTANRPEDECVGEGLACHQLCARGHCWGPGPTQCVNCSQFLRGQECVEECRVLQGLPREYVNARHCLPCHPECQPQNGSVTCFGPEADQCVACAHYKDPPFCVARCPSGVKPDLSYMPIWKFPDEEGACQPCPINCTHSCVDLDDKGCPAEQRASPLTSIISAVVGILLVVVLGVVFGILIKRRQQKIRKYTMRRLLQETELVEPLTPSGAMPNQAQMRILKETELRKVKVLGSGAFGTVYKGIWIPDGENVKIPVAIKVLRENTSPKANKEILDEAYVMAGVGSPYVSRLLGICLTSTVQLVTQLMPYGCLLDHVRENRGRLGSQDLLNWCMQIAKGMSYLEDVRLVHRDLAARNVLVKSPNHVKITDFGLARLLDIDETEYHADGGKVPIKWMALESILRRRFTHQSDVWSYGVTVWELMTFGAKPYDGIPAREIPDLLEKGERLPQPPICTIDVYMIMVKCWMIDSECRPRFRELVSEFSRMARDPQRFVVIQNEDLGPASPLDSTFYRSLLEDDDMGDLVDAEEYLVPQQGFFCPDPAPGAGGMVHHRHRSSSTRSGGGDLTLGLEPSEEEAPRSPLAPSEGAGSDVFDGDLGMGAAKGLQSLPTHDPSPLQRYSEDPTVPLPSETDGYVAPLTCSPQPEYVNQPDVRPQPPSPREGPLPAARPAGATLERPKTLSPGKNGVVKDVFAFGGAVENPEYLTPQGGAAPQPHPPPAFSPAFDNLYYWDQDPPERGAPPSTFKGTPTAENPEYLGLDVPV

Row | Structure (SMILES) | viability [1] | Her2 level [2] | viability [3] | viability [4] | viability [5] | differential viability (reversal) ([6]; H69AR cells + 2 uM doxorubicin) | viability [6, 9] | viability [6, 10] | inhibition [7] | inhibition [8]
1 | Cc1ccc2oc(-c3ccccc3C(=O)O)cc(=O)c2c1 | 88.5% | 84.5% (inactive) | 88.5% (inactive) | 89.3% (inactive) | 101% (inactive) | -2.34% (inactive) | 103% | 101% | -6.93% (inactive) | 6.07% (inactive)
2 | Cn1c(=O)c2c(nc(CN3CCOCC3)n2CC(O)CO)n(C)c1=O (stereo not given) | 111% | 107% (inactive) | 111% (inactive) | 104% (inactive) | 86.2% (inactive) | -4.93% (inactive) | 91.1% | 86.2% | -3.9% (inactive) | 2.46% (inactive)
3 | Cc1onc(-c2ccccc2Cl)c1C(=O)Nc1cccnc1 | 102% | 72% (inactive) | 102% (inactive) | 103% (inactive) | 95.6% (inactive) | 1.41% (inactive) | 94.2% | 95.6% | -7.57% (inactive) | -1.31% (inactive)
4 | CCOc1ccc(OCC)c(NC(=O)CCCN2C(=O)c3cccnc3C2=O)c1 | 110% | 128% (inactive) | 110% (inactive) | 110% (inactive) | 85.8% (inactive) | -2.52% (inactive) | 88.3% | 85.8% | 0.81% (inactive) | 7.14% (inactive)
5 | CCCn1cnc2c(c1=O)c1nc3ccccc3nc1n2Cc1ccccc1OC | 99% | 97% (inactive) | 99% (inactive) | 91.9% (inactive) | 86.4% (inactive) | -1.82% (inactive) | 88.2% | 86.4% | -7.11% (inactive) | -2.22% (inactive)
6 | COC(=O)c1c(O)ccc(Oc2ccccc2)c1C(=O)OC | 104% | 119% (inactive) | 104% (inactive) | 95.9% (inactive) | 85.3% (inactive) | -1.09% (inactive) | 86.4% | 85.3% | -4.49% (inactive) | -4.67% (inactive)
7 | COc1ccc(C(=O)N(CCCO)Cc2cc3c(C)ccc(C)c3[nH]c2=O)cc1OC | 90.5% | 95% (inactive) | 90.5% (inactive) | 113% (inactive) | 95.1% (inactive) | 12.2% (inactive) | 82.9% | 95.1% | -5.06% (inactive) | 2.46% (inactive)
8 | O/N=C/c1ccc(OCC(O)COc2ccc(/C=N/O)cc2)cc1 | 89.5% | 112% (inactive) | 89.5% (inactive) | 75.9% (inactive) | 90.1% (inactive) | -1.19% (inactive) | 91.3% | 90.1% | -1.54% (inactive) | 4.83% (inactive)
9 | C[C@H](NC(=O)Nc1cccc(C(F)(F)F)c1)C(=O)O | 108% | 108% (inactive) | 108% (inactive) | 94.3% (inactive) | 93.2% (inactive) | 5.33% (inactive) | 87.9% | 93.2% | -3.07% (inactive) | 1.61% (inactive)
10 | CCOc1ccc(C2C=C(c3ccc(F)cc3)Nc3ncnn32)cc1 (stereo not given) | 91.5% | 87% (inactive) | 91.5% (inactive) | 81.2% (inactive) | 82.2% (inactive) | 3.07% (inactive) | 79.1% | 82.2% | -4.42% (inactive) | 9.34% (inactive)
11 | Cc1ccc(CSC2=NCCN2C(=O)C2CC2)cc1 | 100% | 88% (inactive) | 100% (inactive) | 83.3% (inactive) | 97% (inactive) | 10.7% (inactive) | 86.3% | 97% | -8.11% (inactive) | 8.57% (inactive)
12 | COc1ccccc1N1C(=O)c2ccccc2NC1c1ccncc1 (stereo not given) | 104% | 100% (inactive) | 104% (inactive) | 101% (inactive) | 104% (inactive) | 9.81% (inactive) | 94% | 104% | -1.51% (inactive) | -7.14% (inactive)
13 | NC(=O)c1ccccc1NC(=O)CCCN1C(=O)CCC1=O | 101% | 83.5% (inactive) | 101% (inactive) | 92.9% (inactive) | 95.6% (inactive) | 10.6% (inactive) | 85% | 95.6% | -6.89% (inactive) | -1.9% (inactive)
14 | O=C(CC(C(=O)N1CCc2ccccc21)n1ccnc1)NCc1cccnc1 (stereo not given) | 100% | 100% (inactive) | 100% (inactive) | 97.9% (inactive) | 89.1% (inactive) | -10.9% (inactive) | 100% | 89.1% | 1.17% (inactive) | 1.8% (inactive)
15 | CN(C(=O)COc1cc(=O)n(C)c2ccccc12)c1ccc(Br)cc1 | 100% | 104% (inactive) | 100% (inactive) | 74.5% (inactive) | 82.5% (inactive) | 4.22% (inactive) | 78.3% | 82.5% | -1.87% (inactive) | -4.1% (inactive)
16 | COCCSc1ccccc1C(=O)Nc1nncs1 | 88% | 102% (inactive) | 88% (inactive) | 96.2% (inactive) | 92.5% (inactive) | 3.37% (inactive) | 89.2% | 92.5% | -4.73% (inactive) | 2.22% (inactive)

— PubChem BioAssay
